Screening results as filed in PubChem.
Shown are actives, neighbours in structure and some others; about 3.5% of the full set was active somewhere.
pPAFAH FP inh – inhibitors of human plasma PAF acetylhydrolase (pPAFAH); 1.5% of 330,000 active; inhibition, % at 3.39 µM; AID 463082; recombinant pPAFAH, FP-rhodamine probe fluorescence polarization;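 active means inhibition above the mean inhibition across the screen plus 3 SD, cut at about 25% in these data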;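 further: inhibitors block binding of the rhodamine activity-based probe so polarization drops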
PAFAH1B2 FP inh – blocks human PAF acetylhydrolase 1b catalytic subunit 2. P68402. 1.2% of 340,000 active. recombinant PAFAH1B2, FP-rhodamine activity probe, fluorescence polarization. inhibition, % at 3.39 µM;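 active means inhibition above the mean of all tested compounds plus 3 SD, cut at about 24% in these data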
PAFAH2 inh – inhibitors of human PAFAH2. AID 492956. 0.99% of 340,000 active. recombinant PAFAH2, FP-rhodamine activity probe, fluorescence polarization. Q99487. inhibition, % at 3.39 µM;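 active means inhibition above the mean over all tested compounds plus 3 SD, cut at about 30% in these data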;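 further: inhibitors block probe labeling of enzyme so polarization drops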
PAFAH1B3 inh – inhibitors of human PAFAH1B3; 0.28% of 340,000 active; recombinant PAFAH1B3, FP-rhodamine probe, fluorescence polarization; Q15102; inhibition, % at 3.39 µM; AID 492972;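 active means inhibition above the screen-wide average of all tested compounds plus 3 SD, cut at about 25% in these data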
PREPL inhibitor – human PREPL enzyme inhibition; 0.68% of 320,000 active; inhibition, % at 5.96 µM; recombinant PREPL, fluorescence polarization activity-based probe; AID 2751; Q4J6C6; in the data active means inhibition above about 43%
Apaf-1 inh – human Apaf-1 inhibition; O14727; reconstituted apoptosome caspase-3 activity, DEVD-Rh110 fluorescence; inhibition, % at 20 µM; 0.71% of 330,000 active; AID 489030; active means inhibition of at least 40% at 20 µM
Target sequence (O14727 whole entry, looked up): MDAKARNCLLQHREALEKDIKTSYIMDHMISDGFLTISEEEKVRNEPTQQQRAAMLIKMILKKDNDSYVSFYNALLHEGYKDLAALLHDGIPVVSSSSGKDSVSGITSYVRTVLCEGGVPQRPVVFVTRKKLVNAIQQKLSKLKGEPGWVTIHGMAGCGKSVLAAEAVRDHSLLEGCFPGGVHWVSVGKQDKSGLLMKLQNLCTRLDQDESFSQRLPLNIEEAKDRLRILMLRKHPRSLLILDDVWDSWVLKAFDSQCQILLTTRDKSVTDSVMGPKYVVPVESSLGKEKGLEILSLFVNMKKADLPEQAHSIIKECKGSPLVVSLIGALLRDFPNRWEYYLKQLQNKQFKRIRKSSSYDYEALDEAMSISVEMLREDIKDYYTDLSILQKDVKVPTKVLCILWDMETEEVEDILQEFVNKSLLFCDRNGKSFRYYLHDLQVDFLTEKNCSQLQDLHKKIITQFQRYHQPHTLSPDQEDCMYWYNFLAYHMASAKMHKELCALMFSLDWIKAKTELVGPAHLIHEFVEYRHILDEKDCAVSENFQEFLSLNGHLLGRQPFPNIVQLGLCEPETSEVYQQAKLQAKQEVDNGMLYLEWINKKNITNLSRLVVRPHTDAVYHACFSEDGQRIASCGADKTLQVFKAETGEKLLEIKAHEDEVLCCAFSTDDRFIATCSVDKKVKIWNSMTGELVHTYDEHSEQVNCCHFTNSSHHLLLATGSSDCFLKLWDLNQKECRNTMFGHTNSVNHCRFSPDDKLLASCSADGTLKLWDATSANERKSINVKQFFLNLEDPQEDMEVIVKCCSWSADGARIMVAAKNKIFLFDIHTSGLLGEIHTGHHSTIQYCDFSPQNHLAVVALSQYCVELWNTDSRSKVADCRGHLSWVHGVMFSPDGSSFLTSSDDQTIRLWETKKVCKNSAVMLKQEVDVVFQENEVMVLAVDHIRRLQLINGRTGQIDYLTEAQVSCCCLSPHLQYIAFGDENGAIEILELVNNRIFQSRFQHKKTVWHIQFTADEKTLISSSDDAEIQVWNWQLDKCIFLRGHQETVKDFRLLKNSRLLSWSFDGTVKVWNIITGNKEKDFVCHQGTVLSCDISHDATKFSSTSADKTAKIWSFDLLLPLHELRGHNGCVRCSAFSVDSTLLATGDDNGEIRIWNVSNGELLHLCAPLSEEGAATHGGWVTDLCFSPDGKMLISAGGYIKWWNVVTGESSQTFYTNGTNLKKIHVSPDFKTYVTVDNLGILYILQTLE
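Assay system: Apoptosome proteins | Medium: pH 7.5 Hepes buffer with CHAPS, BSA, DTT | Also added: Cytochrome c and DEVD-Rh110 substrate | Times: 30 min plus 50 min, RT | Detection: Rhodamine 110 fluorescence at Ex 480/Em 540 nm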
Apaf-1 inh conf – Apaf-1 inhibition, single-dose confirmed. 25% of 1,800 active. AID 504614. inhibition, % at 20 µM. shares compounds with Apaf-1 inh. reconstituted apoptosome, caspase-3 DEVD-Rh110 fluorescence;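 active means mean inhibition of at least 40% at 20 µM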
Rh110 interf inh – counter-screen for Apaf-1 inhibitors: fluorescence interference. shares compounds with Apaf-1 inh. Rh110 fluorescence interference, quenched caspase reaction. activation (fluorescence interference), % at 20 µM. 1,800 tested, under 10 active;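 active means signal rise of 40% or more at 20 µM, treated as a fluorescence artifact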
Fluor interf inh – shows fluorescence interference in the Apaf-1 inhibitor assay format | AID 588538 | 460 tested, under 10 active | IC50, µM | fluorescence interference counterscreen, Apaf-1 assay format | shares compounds with Apaf-1 inh; call rule not given here
Large screens that a line does not name were inactive (follow-up assays come after a bar, where shown).

CCC(=O)N(CCc1ccccc1C)Cc1cc2cc3c(cc2[nH]c1=O)OCO3	Apaf-1 inh 41 | Apaf-1 inh conf inactive | Rh110 interf inh inactive
COCCn1cnc2c1c(=O)n(Cc1ccccc1C#N)c(=O)n2Cc1ccccc1	none
COc1ccc(Cn2c(N)c(C#N)c3nc4ccccc4nc32)cc1OC	Apaf-1 inh 86 | Apaf-1 inh conf inactive | Rh110 interf inh inactive
CC(NCc1ccc(OCc2ccc(Cl)cc2)cc1)C(O)c1ccccc1 (centres undefined)	PAFAH1B2 FP inh 64, Apaf-1 inh 41 | Apaf-1 inh conf inactive | Rh110 interf inh inactive
O=S(=O)(c1ccc2c(c1)CCN2)N1CCOCC1	none
Nc1ccc2nn(-c3ccccc3)nc2c1	Apaf-1 inh 93 (no result: pPAFAH FP inh, PREPL inhibitor) | Apaf-1 inh conf inactive | Rh110 interf inh inactive
N#Cc1c(N2CCCC2)nc(N)c2c(N)nc(N3CCCC3)cc12	PAFAH1B2 FP inh 41, PAFAH2 inh 59, PAFAH1B3 inh 63, Apaf-1 inh 98 | Apaf-1 inh conf 99 | Rh110 interf inh inactive | Fluor interf inh inactive
CCc1ccc(OCC(=O)NNC(=S)NC(=O)C2CC2)c(Br)c1	none (no result: pPAFAH FP inh, PREPL inhibitor)
COc1ccc(-n2c(N)c(C(=O)NCc3ccco3)c3nc4ccccc4nc32)c(OC)c1	Apaf-1 inh 65 | Apaf-1 inh conf inactive | Rh110 interf inh inactive
CCOC(=O)c1cnn(-c2c(Cc3ccccc3)c(C)nc3c(-c4ccccc4)c(C)nn23)c1N	Apaf-1 inh 62 | Apaf-1 inh conf 55 | Rh110 interf inh inactive | Fluor interf inh inactive
O=C(CCC(=O)N/N=C/c1ccc(Br)s1)NCc1ccccc1	none
CCOC(=O)c1[nH]c2ccccc2c1NC(C)=O	none
CC1=NN(c2ccc(C(F)(F)F)cn2)C(=O)C1	Apaf-1 inh 62 | Apaf-1 inh conf 61 | Rh110 interf inh inactive | Fluor interf inh inactive
O=C(NCc1ccccn1)c1nc(Cn2ccc([N+](=O)[O-])n2)no1	none
COc1ccc(C(=S)N2CCN(c3ccccc3Cl)CC2)cc1OC	none
O=C1NC(=Nc2ccccc2)SC1Cc1ccccc1 (centres undefined)	none (no result: PAFAH1B2 FP inh, PAFAH2 inh, PAFAH1B3 inh)
O=S(=O)(/C=C/c1ccccc1)N1CCOCC1	none
CCN(CC)CCN(C(=O)c1ccc(C(=O)c2ccccc2)cc1)c1nc2ccc(OC)cc2s1	Apaf-1 inh 44 | Apaf-1 inh conf inactive | Rh110 interf inh inactive
CCC(C)(C)NC(=O)C(C(C)C)N(CC1CCCO1)C(=O)CNS(=O)(=O)c1ccccc1 (centres undefined)	none
CCOC(=O)c1c(C)oc2c1c(C=NCCC(=O)O)c(O)c1ccccc12	Apaf-1 inh 81 | Apaf-1 inh conf 59 | Rh110 interf inh inactive | Fluor interf inh inactive
O=C(/C=C/c1ccc(-c2ccccc2[N+](=O)[O-])o1)c1ccco1	Apaf-1 inh 43 | Apaf-1 inh conf inactive | Rh110 interf inh inactive
CCOC(=O)c1ccc(NC(=O)CSc2nnc(CNC(=O)c3ccco3)o2)cc1	none
CCC1(c2ccccc2)NC(=O)N(CC(=O)Nc2cc(Cl)ccc2N2CCN(C)CC2)C1=O (centres undefined)	Apaf-1 inh 58 | Apaf-1 inh conf inactive | Rh110 interf inh inactive
COc1ccccc1C(CNC(=O)CNC(=O)c1ccccc1Cl)N1CCCC1 (centres undefined)	Apaf-1 inh 61 | Apaf-1 inh conf 43 | Rh110 interf inh inactive | Fluor interf inh inactive
Cn1c(=O)c2c(nc(CN3CCc4ccccc4C3)n2Cc2cccc(Cl)c2)n(C)c1=O	Apaf-1 inh 51 | Apaf-1 inh conf inactive | Rh110 interf inh inactive
CCC(C)[C@H](NC(=O)N1CCCCCC1)C(=O)OC (some centres undefined)	none (no result: PAFAH1B2 FP inh, PAFAH2 inh, PAFAH1B3 inh)
Cc1ccc(SCC(=O)OCC(=O)NCCNC(=O)COC(=O)CSc2ccc(C)c(C)c2)cc1C	Apaf-1 inh 40 | Apaf-1 inh conf inactive | Rh110 interf inh inactive
COC(=O)C1=C(C)N(C)C(=O)NC1c1c(O)ccc2ccccc12 (centres undefined)	none
Cc1nc(C(=O)NNC(=O)Nc2ccccc2)cs1	Apaf-1 inh 57 (no result: PAFAH1B2 FP inh, PAFAH2 inh, PAFAH1B3 inh) | Apaf-1 inh conf inactive | Rh110 interf inh inactive
CCC(=O)Nc1ccc(-c2nc3ccccc3c(=O)o2)cc1	none (no result: pPAFAH FP inh, PREPL inhibitor)
COc1cccc(NC(=O)CCNC(=O)C2CCN(S(=O)(=O)c3ccc(F)cc3)CC2)c1	none
C[C@@H]1COC(=O)[C@H](Cc2ccc(F)cc2)CC/C=C/C[C@@H](CC(=O)N[C@@H](CO)Cc2ccccc2)C(=O)N1	none
O=C(COC(=O)c1ccc([N+](=O)[O-])s1)NNC(=O)c1ccccc1	PAFAH2 inh 36, PAFAH1B3 inh 36, Apaf-1 inh 41 | Apaf-1 inh conf inactive | Rh110 interf inh inactive
CN1CCN(c2ccc(NC(=O)c3ccc(-c4ccc(Cl)cc4)o3)cc2)CC1	Apaf-1 inh 65 | Apaf-1 inh conf inactive | Rh110 interf inh inactive
O=C(NCc1ccc(/C=c2\sc3n(c2=O)CCN=3)o1)C(=O)Nc1ccccc1	none (no result: PAFAH1B2 FP inh, PAFAH2 inh, PAFAH1B3 inh, Apaf-1 inh)
Nc1ccc2cn[nH]c2c1	Apaf-1 inh 52 | Apaf-1 inh conf inactive | Rh110 interf inh inactive
CC1(C)CC(=O)C(C=Nc2ccc(O)c(N=CC3=C(O)CC(C)(C)CC3=O)c2)=C(O)C1	pPAFAH FP inh 33, PAFAH2 inh 55, Apaf-1 inh 47 | Apaf-1 inh conf inactive | Rh110 interf inh inactive
CN(C)C(=O)CCc1ccc2c3c([nH]c2c1)[C@]1(CCC2CCCC2)[C@@H](C(=O)N2CCOCC2)C[C@H](CC(=O)NCC24CC5CC(CC(C5)C2)C4)C(=O)N1CC3	none (no result: PREPL inhibitor)
O=C(COC(=O)c1ccc(Cl)nc1)Nc1ncc(Cl)cc1Cl	none
COc1ccc(CCn2c(N)c(C#N)c3nc4ccccc4nc32)cc1OC	Apaf-1 inh 60 | Apaf-1 inh conf inactive | Rh110 interf inh inactive
Cc1cc(NC(=O)CCCn2nc([N+](=O)[O-])c(Br)c2C)no1	Apaf-1 inh 40 | Apaf-1 inh conf inactive | Rh110 interf inh inactive
O=c1c2ccccc2oc2cc(-c3ccc(CN4CCOCC4)cc3)ccc12	none
CCOC(=O)C1=C(C)OC2(O)c3ccccc3C(=O)C12O (centres undefined)	Apaf-1 inh 88 (no result: PAFAH1B2 FP inh, PAFAH2 inh, PAFAH1B3 inh) | Apaf-1 inh conf 98 | Rh110 interf inh inactive | Fluor interf inh inactive
COc1cc(OC)cc(C(=O)NCC(=O)OCc2nc3ccccc3s2)c1	none
Clc1ccc(-c2nnc(-c3ccccc3Cl)o2)cc1	none
O=C(C[n+]1cccc(C(=O)N/N=C/c2ccc(Br)cc2)c1)c1ccccc1	Apaf-1 inh 50 | Apaf-1 inh conf inactive | Rh110 interf inh inactive
